Data published in ChEMBL document CHEMBL4033747, “Design and synthesis of a novel inhibitor of T. Viride chitinase through an in silico target fishing protocol” (Bioorg Med Chem Lett, 2017).
pIC50, pKi: −log10 of the molar value. Converted amounts (≈) assume the structure as drawn.

Assays:
[1] = molecular target: Chitinase (Hypocrea rufa, UniProt D2K848); assay: Inhibition of Trichoderma viride chitinase incubated for 10 mins to 3 hrs using 4-nitrophenyl N-acetyl-beta-D-glucosaminide substrate by spectrophotometry
Chitinase, sequence (D2K848 whole entry): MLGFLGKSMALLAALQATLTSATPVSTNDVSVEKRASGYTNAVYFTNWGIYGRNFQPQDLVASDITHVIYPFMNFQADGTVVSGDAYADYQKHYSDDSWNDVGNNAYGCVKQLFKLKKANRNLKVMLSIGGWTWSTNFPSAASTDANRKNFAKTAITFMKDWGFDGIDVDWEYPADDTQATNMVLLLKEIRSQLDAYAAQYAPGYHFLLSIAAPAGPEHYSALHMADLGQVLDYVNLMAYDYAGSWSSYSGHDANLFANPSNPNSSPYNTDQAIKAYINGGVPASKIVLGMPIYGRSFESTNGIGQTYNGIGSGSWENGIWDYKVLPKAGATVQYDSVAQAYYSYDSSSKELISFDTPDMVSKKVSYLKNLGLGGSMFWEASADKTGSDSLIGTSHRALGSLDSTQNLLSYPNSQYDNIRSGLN
Method in brief: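 Commercial Trichoderma viride chitinase preincubated with varying inhibitor concentrations directly in the reading plate, room temperature, 3 h. Substrate 4-nitrophenyl N-acetyl-β-D-glucosaminide then added. […] IC50 and Ki calculated from these readings.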

[2] = system: Candida albicans; assay: Antifungal activity against Candida albicans incubated for 24 hrs by visual and spectrophotometry method; type: functional
[3] = system: Meyerozyma guilliermondii; assay: Antifungal activity against Candida guillermondii incubated for 24 hrs by visual and spectrophotometry method; type: functional
[4] = system: Pichia kudriavzevii; assay: Antifungal activity against Candida krusei incubated for 24 hrs by visual and spectrophotometry method; type: functional
[5] = system: Candida parapsilosis; assay: Antifungal activity against Candida parapsilosis incubated for 24 hrs by visual and spectrophotometry method; type: functional; conditions: Lodderomyces parapsilosis
[6] = system: Candida tropicalis; assay: Antifungal activity against Candida tropicalis incubated for 24 hrs by visual and spectrophotometry method; type: functional
[7] = system: Kluyveromyces marxianus; assay: Antifungal activity against Candida kefyr incubated for 24 hrs by visual and spectrophotometry method; type: functional
[8] = system: Nakaseomyces glabratus; assay: Antifungal activity against Candida glabrata incubated for 24 hrs by visual and spectrophotometry method; type: functional

SMILES	pIC50 [1]	pKi [1]	MIC90 [2] [µg/mL]	MIC90 [3] [µg/mL]	MIC90 [4] [µg/mL]	MIC90 [5] [µg/mL]	MIC90 [6] [µg/mL]	MIC90 [7] [µg/mL]	MIC90 [8] [µg/mL]
CNC(=O)NC(=N)NCCCCCCCCN1CCCCCCOc2ccccc2CNC(=N)NC1=O	6.17	6.66	25 (≈ 48.4 µM)	25 (≈ 48.4 µM)	12 (≈ 23.2 µM)	25 (≈ 48.4 µM)	12 (≈ 23.2 µM)	6 (≈ 11.6 µM)	25 (≈ 48.4 µM)
C/C=C/CNC(=N)NCCCCCCCCN1CCCCCCOc2ccccc2CNC(=N)NC1=O	4.45	4.85	4 (≈ 7.79 µM)	2 (≈ 3.89 µM)	4 (≈ 7.79 µM)	2 (≈ 3.89 µM)	1 (≈ 1.95 µM)	2 (≈ 3.89 µM)	16 (≈ 31.1 µM)
CCNC(=N)NCCCCCCN1CCCCCCCCNC(=N)NC1=O	3.85	4.34	–	–	–	–	–	–	–
C=C(C)CNC(=N)NCCCCCCN1CCCCCCCCNC(=N)NC1=O	3.97	4.46	–	–	–	–	–	–	–
C/C=C/CNC(=N)NCCCCCCN1CCCCCCCCNC(=N)NC1=O	3.95	4.45	–	–	–	–	–	–	–
C#CCNC(=N)NCCCCCCN1CCCCCCCCNC(=N)NC1=O	4.01	4.50	–	–	–	–	–	–	–
C/C=C/CNC(=N)NCCCCCCCCN1CCCCCOc2ccccc2CNC(=N)NC1=O	4.26	4.75	–	–	–	–	–	–	–
C/C=C/CNC(=N)NCCCCCCCCN1CCCCCCCCNC(=N)NC1=O	3.80	4.29	–	–	–	–	–	–	–
N=C(NCCCCCCCCN1CCCCCCCCNC(=N)NC1=O)NCC1CC1	3.89	4.38	–	–	–	–	–	–	–
